ChEMBL document CHEMBL3813633, “2-Aryl-8-aza-3-deazaadenosine analogues of 5'-O-[N-(salicyl)sulfamoyl]adenosine: Nucleoside antibiotics that block siderophore biosynthesis in Mycobacterium tuberculosis” (Bioorg Med Chem, 2016)
Values after ≈ are worked out from the molar mass of the structure shown. Active and inactive are the calls of the source. The calls are words filed in the database; no cut-off is given here.

How the values were obtained:
[1] = system: Mycobacterium tuberculosis; assay: Antibacterial activity against Mycobacterium tuberculosis H37Rv at 50 uM under iron-replete condition after 10 to 14 days by broth microdilution method; assay type: functional, organism-based
[2] = system: Mycobacterium tuberculosis; assay: Antibacterial activity against Mycobacterium tuberculosis H37Rv under iron-deficient condition after 10 to 14 days by broth microdilution method; assay type: functional
How it was run: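 M. tuberculosis H37Rv broth microdilution in iron-deficient GAST (GAS medium without ferric ammonium citrate, pH 6.6). Compounds were added from DMSO stocks, with isoniazid as positive control and DMSO as negative control. Initial density was 10^4–10^5 cells/assay at 37 °C. Growth was read as OD620 at 10–14 days, when controls reached OD620 0.2–0.3. MIC was determined in triplicate.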

For `Nc1nc(-c2ccc(F)cc2)cc2c1nnn2[C@@H]1O[C@H](COS(=O)(=O)NC(=O)c2ccccc2O)[C@@H](O)[C@H]1O`, the Activity [1] was “inactive” and the MIC [2] was 19 µM (≈ 10.6 µg/mL).

For `Nc1nc(-c2ccccc2)cc2c1nnn2[C@@H]1O[C@H](COS(=O)(=O)NC(=O)c2ccccc2O)[C@@H](O)[C@H]1O`, the Activity [1] was “inactive” and the MIC [2] was 25 µM (≈ 13.6 µg/mL).

`Nc1nc(-c2ccc(C(F)(F)F)cc2)cc2c1nnn2[C@@H]1O[C@H](COS(=O)(=O)NC(=O)c2ccccc2O)[C@@H](O)[C@H]1O` was tested, and the Activity [1] was “inactive” and the MIC [2] was over 50 µM.

With `COc1ccc2cc(-c3cc4c(nnn4[C@@H]4O[C@H](COS(=O)(=O)NC(=O)c5ccccc5O)[C@@H](O)[C@H]4O)c(N)n3)ccc2c1` the Activity [1] was “inactive” and the MIC [2] was 19 µM (≈ 11.8 µg/mL).

`Cc1ccc(-c2cc3c(nnn3[C@@H]3O[C@H](COS(=O)(=O)NC(=O)c4ccccc4O)[C@@H](O)[C@H]3O)c(N)n2)cc1` was tested, and the Activity [1] was “inactive” and the MIC [2] was 25 µM (≈ 13.9 µg/mL).

`Nc1nc(-c2ccc3ccccc3c2)cc2c1nnn2[C@@H]1O[C@H](COS(=O)(=O)NC(=O)c2ccccc2O)[C@@H](O)[C@H]1O` was tested, and the Activity [1] was “inactive” and the MIC [2] was 12.5 µM (≈ 7.41 µg/mL).
